# From PubChem BioAssay
# NPY-Y1 PAM-ag: human NPY-Y1 potentiation or agonism, primary screen. AID 1304. activation, % at 3.6 µM. 0.37% of 220,000 active. NPY-Y1 expressing cells, potentiator/agonist activation; in the data active = activation above about 33%, passing the limit was not always enough;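 note: cells stimulated with NPY at EC10 then isoproterenol at EC100; 0% = low agonist plus stimulus and 100% = saturating agonist plus stimulus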
# Target sequence (P25929 whole entry, looked up): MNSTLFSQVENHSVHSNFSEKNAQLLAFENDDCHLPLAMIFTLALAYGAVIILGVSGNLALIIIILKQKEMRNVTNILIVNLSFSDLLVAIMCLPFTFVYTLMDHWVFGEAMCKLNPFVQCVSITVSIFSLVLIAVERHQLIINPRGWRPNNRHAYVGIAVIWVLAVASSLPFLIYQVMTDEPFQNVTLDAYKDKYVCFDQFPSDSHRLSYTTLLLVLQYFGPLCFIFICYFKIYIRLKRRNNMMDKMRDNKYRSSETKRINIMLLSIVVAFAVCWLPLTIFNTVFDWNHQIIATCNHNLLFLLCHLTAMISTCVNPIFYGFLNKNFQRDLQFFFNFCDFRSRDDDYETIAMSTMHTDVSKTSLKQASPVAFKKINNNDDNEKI
# NPY-Y2 antag: NPY-Y2 (human) receptor antagonism | P49146 | NPY-Y2 expressing cells, antagonist mode | inhibition, % at 2.7 µM | 0.99% of 140,000 active | AID 793; in the data active = inhibition above about 17%;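 note: 0% = vehicle with agonist challenge and 100% = reference antagonist with challenge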
# NPY Y1 blocker: antagonists of human neuropeptide Y receptor Y1; AID 1040; HEK293-CNG Y1 cells, membrane potential fluorescence; NPY at EC95, then isoproterenol; 1% of 200,000 active; inhibition, % at 3.6 µM;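 active = inhibition above the campaign mean inhibition of all tested compounds plus 3 SD, cut at about 20% in these data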;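 note: 0% = DMSO wells given NPY plus isoproterenol and 100% = isoproterenol alone without NPY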
#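 Assay system: HEK293 Y1/CNG channel cell line; Doses: single compound dose of 3.6 µM, 0.4% DMSO; Timing: dye 3 h, compound 60 min room temperature, stimulation 45 min; Technique: Membrane-potential fluorescent dye readout; Measure: % inhibition of NPY effect.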
# EP2 antag: inhibitors of human EP2 prostaglandin E2 receptor; C6 glioma cells expressing human EP2, cAMP TR-FRET; cells stimulated with saturating PGE2; inhibition, % at 25 µM; 0.52% of 260,000 active; AID 1422;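 active = percent inhibition above 40 after rounding to a whole number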;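 note: rat C6 glioma host cells with rolipram phosphodiesterase inhibitor present; the protocol text gives 20 µM as final concentration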
# NPY-Y2 PAM-ag: human NPY-Y2 potentiation or agonism, primary screen; cells expressing NPY-Y2, potentiator/agonist read-out; 0.45% of 220,000 active; activation, % at 3.6 µM; in the data active = activation above about 27%;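 note: cells stimulated with NPY near EC25 plus isoproterenol at EC100; 0% = vehicle plus submaximal agonist and 100% = vehicle plus saturating agonist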
# EP2 modulator: modulators of human EP2 prostaglandin E2 receptor | P43116 | EP2-expressing cells, cAMP HTRF FRET, PGE2 co-stimulation | induction, % at 25 µM | 0.83% of 260,000 active;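 active = compounds whose cAMP rise, as percent of the full-agonist control response, exceeds 60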;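 note: rat C6 glioma line stably carrying human EP2 under a CMV promoter; the protocol text gives 20 µM as final concentration; 100% = response of wells given 1 µM PGE2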
# Numbers without * were called inactive; nt = no result shown; + = active, no number; ! = not active in a repeat. An excerpt weighted towards active compounds, which were near 2.8% of everything screened.
SMILES,NPY-Y1 PAM-ag,NPY-Y2 antag,NPY Y1 blocker,EP2 antag,NPY-Y2 PAM-ag,EP2 modulator
CO[C@@H]([CH2][Hg][n]1cnc2c1c(=O)n(C)c(=O)n2C)CN1C(=O)c2ccccc2S1(=O)=O,nt,nt,nt,49*,nt,30
Cc1c(/C=C2/CC3C4CC=C5CC(O)CCC5(C)C4CCC3(C)C2=O)cnn1C (stereo not given),-27,0,2,nt,0,nt
CCOC(=O)CC1=C(C(=O)OCC)C2(C(=O)N(C)c3ccccc32)C(C#N)=C(N)O1 (stereo not given),nt,nt,nt,9,nt,-4
O=C(Nc1ccccc1)c1c(O)c2c(n(Cc3ccco3)c1=O)CCCC2,12,nt,nt,4,-20,65*
CC1=C2C(=O)[C@H]3[C@@H](CC=C4C[C@@H](O)CC[C@@]43C)[C@@H]2CC[C@@]12O[C@@H]1C[C@H](C)CN[C@H]1[C@@H]2C,nt,nt,nt,41*,nt,19
CCc1ncc(CN2C3CCC2CC(O)(c2ccc(F)cc2)C3)cn1 (stereo not given),nt,nt,nt,12,nt,-56
CCOC(=O)c1c(C)n(Cc2ccco2)c2ccc(O)cc12,-4,3,2,17,-4,-11
O=C(O)C(O)(c1ccc(-c2ccccc2)cc1)c1ccc(-c2ccccc2)cc1,nt,nt,nt,41*,nt,12
COC(=O)[C@@H]1C[C@H]1[C@@H](NP(=O)(c1ccccc1)c1ccccc1)c1ccccc1,4,4,6,10,-11,29
COC(=O)c1c(C)n(Cc2ccco2)c2ccc(O)cc12,-4,8,6,6,-23,4
O=C(CN1C(=O)CN=C(c2ccccc2Cl)c2c1sc1c2CCCC1)NCc1cccs1,nt,nt,nt,10,nt,-74
N#CC1=C(S)N(c2ccccc2)C(c2cccnc2)NC1=O (stereo not given),nt,nt,nt,9,nt,-22
CC(=O)Nc1ccc(C=C2C(=O)NC(=S)NC2=O)cc1,nt,nt,nt,12,nt,10
OC1(c2ccc(F)cc2)CC2CCC(C1)N2Cc1nnnn1Cc1ccco1 (stereo not given),nt,nt,nt,9,nt,-46
CN(C)C(=S)SSC(=S)N(C)C,4,nt,0,125*,-7,-37
CC[C@H]1CN2CCc3cc(OC)c(OC)cc3[C@@H]2C[C@@H]1C[C@H]1NCCc2c1[nH]c1ccc(O)cc21,nt,nt,nt,61*,nt,-25
COc1ccc(C)cc1NC(=O)c1c(C)nn(Cc2ccccc2)c1Cl,-24,21*,20*,8,-19,40
O=C1NC(=O)N(c2ccccc2)C(=O)/C1=C/C=C/c1ccco1,14,nt,nt,47*,5,-102
O=C1NC(=S)NC(=O)C1=Cc1cccc2cc3ccccc3cc12,15,nt,nt,98*!,-3,-42
C[C@@H]1O[C@@H](O[C@H]2C[C@@H](O)[C@]3(CO)[C@@H]4C(CC[C@]3(O)C2)[C@@]2(O)CC[C@H](C3COC(=O)C3)[C@@]2(C)C[C@H]4O)[C@H](O)[C@H](O)[C@H]1O (stereo not given in full),nt,nt,nt,12,nt,19
COC(=O)C1=C(N)Oc2c(c(=O)oc3ccccc23)C1c1cccc(C(F)(F)F)c1 (stereo not given),nt,nt,nt,6,nt,-11
CCc1ccc(N2C(=O)NC(=O)/C(=C\C=C\c3ccco3)C2=O)cc1,16,nt,nt,61*,1,-29
CC(=O)c1ccc(-c2ccccc2)cc1,7,4,-2,10,-1,10
O=P(NC(c1ccccc1)c1ccccc1)(Oc1ccccc1)Oc1ccccc1,-15,38*,21*,16,-18,55
CC(C)c1ccc(C(c2c(O)c3ccccc3oc2=O)c2c(O)c3ccccc3oc2=O)cc1,nt,nt,nt,70*,nt,-11
SMILES,NPY-Y1 PAM-ag,NPY-Y2 antag,NPY Y1 blocker,EP2 antag,NPY-Y2 PAM-ag,EP2 modulator
Cc1ccccc1-n1nc(C)c(CC(=O)N(CCN(C)C)Cc2cccnc2)c1C,nt,nt,nt,8,nt,-14
CCC(=O)c1cn(Cc2ccccc2)c2ccccc12,-8,nt,4,8,-17,40
CC1(C)[C@@H]2CC[C@@]1(C)CN(CCC[N+](C)(C)C)C2,nt,nt,nt,41*,nt,14
C[C@@H]1CC[C@@H]2N(C1)C[C@@H]1[C@](O)([C@H](O)C[C@]3(O)[C@H]4CC[C@@H]5[C@]6(O)O[C@@]4(C[C@@]13O)[C@@]5(C)CC[C@H]6O)[C@@]2(C)O,nt,nt,nt,48*,nt,11
C#CCOc1ccccc1CN1C2CCC1CC(O)(c1ccc(OC)cc1)C2 (stereo not given),nt,nt,nt,8,nt,-14
O=C(O)c1cccc([As]=[As]c2cccc(C(=O)O)c2)c1 (stereo not given),nt,nt,nt,42*,nt,27
CCc1ncc(CN(CCc2ccccc2)Cc2cccs2)cn1,nt,nt,nt,4,nt,35
CN(C)CCN(Cc1ccccc1F)C(=O)Cc1nn(C)c(=O)c2ccccc12,nt,nt,nt,7,nt,-5
O=C1NC(=O)C(=Cc2ccc(-c3ccccc3[N+](=O)[O-])o2)C(=O)N1,-14,nt,nt,16,-27,-38
O[C@H](CN1CC1)[C@@H](O)CN1CC1,nt,nt,nt,42*,nt,22
O=C1NC(=O)N(c2ccc3c(c2)OCO3)C(=O)/C1=C/c1ccsc1,-10,nt,1,4,4,-34
O=C(CN1C2CCC1CC(O)(c1ccco1)C2)Nc1ccccc1C(F)(F)F (stereo not given),nt,nt,nt,nt,nt,-13
C[N+]1(C)[C@@H]2CC[C@H]1CC(OC(=O)[C@@H](CO)c1ccccc1)C2 (stereo not given in full),nt,nt,nt,50*,nt,20
CCC(Oc1ccccc1F)C(=O)N1CCC(C(C)=O)(c2ccccc2)CC1 (stereo not given),nt,nt,nt,6,nt,6
Cc1ccc(C)c(-c2nc(C)sc2CC(=O)N2CCCCC2CN2CCCC2)c1 (stereo not given),nt,nt,nt,9,nt,-22
O=C1NC(=O)C(=Cc2ccc(-c3cc(Cl)ccc3[N+](=O)[O-])o2)C(=O)N1,-10,nt,-3,42*,-1,-59
CC(=O)Nc1cccc(NC(=O)CN2C3CCC2CC(O)(c2nccn2C)C3)c1 (stereo not given),nt,nt,nt,nt,nt,-18
CC[C@@H]1[C@@H]2Cc3ccc(O)cc3[C@@]1(CC)CCN2C,nt,nt,nt,52*,nt,14
CN1CCN(c2ccc3c(c2)S(=O)(=O)c2ccccc2C3=O)CC1,nt,nt,nt,13,nt,nt
N=C(N)c1c(O)n(C2CCCCC2)c(=O)n(C2CCCCC2)c1=O,30,0,-8,15,31*,42
C#CCOc1cccc(CN2C3CCC2CC(O)(c2nccn2C)C3)c1 (stereo not given),nt,nt,nt,2,nt,7
Cc1cc(OC(=O)CCCNC(=O)OC(C)(C)C)c2c3c(c(=O)oc2c1)CCC3,1,2,2,6,-18,-35
CC(Cc1ccccc1)NCc1ccccc1O (stereo not given),1,nt,0,4,-2,5
O=C1C(Cl)C(CCl)CN1c1cccc(C(F)(F)F)c1 (stereo not given),nt,nt,nt,14,nt,-42
C[C@]12CC[C@@H]3c4ccc(O)c(O)c4CC[C@H]3[C@@H]1CC[C@@H]2O,15,nt,2,89*,0,-24
